Values after ≈ are worked out from the molar mass of the structure shown. Active and inactive are the calls of the source. No cut-off for these calls is given here.
Assays:
A2780 = test: cells; format: functional, cell-based; conditions: Homo sapiens, A2780, 96 h
[1] = Aqueous solubility of the compound at pH 6.5 for 24 hrs by HPLC-MS/MS; format: physicochemical
[2] = Clearance in Wistar-Han rat hepatocytes at 1 uM measured for 2 to 90 mins by LC-MS/MS; format: ADME, cell-based, Hepatocyte; conditions: Wistar-Han, time 2-90 min
[3] = Efflux ratio of apparent permeability across basolateral to apical side over apical to basolateral side in human Caco2 cells at 2 uM incubated for 2 hrs; conditions: Caco-2
[4] = Apparent permeability of the compound across apical side to basolateral side in human CaCo-2 cells at 2 uM incubated for 2 hrs; format: ADME, cell-based
Summary of the method: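 Caco-2 monolayers with TEER of at least 400 Ω·cm². Compound (predissolved in DMSO) added apically or basolaterally at a final 2 μM and incubated 2 h at 37 °C, in triplicate. Both compartments were sampled before and after, MeOH-precipitated and analysed by LC–MS/MS. Papp = (Vr/P0)(1/S)(P2/t).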

[5] = Metabolic stability in Wistar-Han rat hepatocytes at 1 uM measured for 2 to 90 mins by LC-MS/MS; format: ADME, cell-based, Hepatocyte; conditions: time 2-90 min
MV4-11 [6] = test: Antitumor activity against human MV4-11 cells xenografted in rat assessed as inhibition of tumor growth at 12 mg/kg, po administered for 15 days; format: functional, organism-based; conditions: time 15.0 day
Summary of the method: (§1)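 Rat MV4-11 xenograft, oral dosing at 12 mg/kg daily for 15 days. Tumor growth was monitored during treatment and for a further 30 days without treatment.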

Cytochrome P450 2C8 = biological target: T1, Cytochrome P450 2C8 (Homo sapiens, UniProt P10632); test: Inhibition of CYP2C8 in human liver microsomes using amodiaquine as substrate by LC-MS/MS analysis; format: ADME; conditions: read-out: INH
T1 sequence (P10632 whole entry): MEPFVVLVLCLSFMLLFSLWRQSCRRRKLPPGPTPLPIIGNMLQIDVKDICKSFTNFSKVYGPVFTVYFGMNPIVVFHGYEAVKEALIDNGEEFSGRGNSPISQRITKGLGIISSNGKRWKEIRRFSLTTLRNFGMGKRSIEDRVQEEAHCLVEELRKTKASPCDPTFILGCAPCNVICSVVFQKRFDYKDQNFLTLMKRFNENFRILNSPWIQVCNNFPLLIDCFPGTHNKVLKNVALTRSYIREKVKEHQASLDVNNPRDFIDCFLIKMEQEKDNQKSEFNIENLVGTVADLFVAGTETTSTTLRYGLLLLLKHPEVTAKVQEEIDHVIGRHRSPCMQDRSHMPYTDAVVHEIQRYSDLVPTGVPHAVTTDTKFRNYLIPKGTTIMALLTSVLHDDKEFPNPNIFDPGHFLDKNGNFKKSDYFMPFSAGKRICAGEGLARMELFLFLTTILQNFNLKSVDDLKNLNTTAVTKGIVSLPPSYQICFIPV

[7] = Ratio of drug level in Wistar-Han rat blood to plasma; conditions: blood and plasma
[8] = Aqueous solubility of the compound at pH 4 for 24 hrs by HPLC-MS/MS; format: physicochemical
Cytochrome P450 2C9 = Cytochrome P450 2C9 (Homo sapiens, UniProt P11712); test: Inhibition of CYP2C9 in human liver microsomes using diclofenac as substrate by LC-MS/MS analysis; format: ADME; conditions: read-out: INH
Cytochrome P450 1A2 [9] = biological target: T2, Cytochrome P450 1A2 (Homo sapiens, UniProt P05177); test: Induction of CYP1A2 in human hepatocytes by LC-MS/MS analysis; format: ADME, cell-based, Hepatocyte
T2 sequence (P05177 whole entry): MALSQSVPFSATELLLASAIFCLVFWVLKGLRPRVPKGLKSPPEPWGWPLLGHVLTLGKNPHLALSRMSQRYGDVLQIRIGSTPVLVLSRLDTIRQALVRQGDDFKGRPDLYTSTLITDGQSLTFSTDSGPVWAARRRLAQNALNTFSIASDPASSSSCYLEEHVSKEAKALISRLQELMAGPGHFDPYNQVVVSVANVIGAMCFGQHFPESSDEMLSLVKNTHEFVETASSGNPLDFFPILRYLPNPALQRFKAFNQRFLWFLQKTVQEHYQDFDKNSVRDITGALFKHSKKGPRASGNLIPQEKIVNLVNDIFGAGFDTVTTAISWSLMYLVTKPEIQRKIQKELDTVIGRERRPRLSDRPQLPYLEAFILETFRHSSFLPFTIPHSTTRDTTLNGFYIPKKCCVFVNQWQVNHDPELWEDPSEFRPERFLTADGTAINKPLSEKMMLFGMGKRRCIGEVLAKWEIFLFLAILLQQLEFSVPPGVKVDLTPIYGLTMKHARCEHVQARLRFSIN

Cytochrome P450 2A6 = biological target: T3, Cytochrome P450 2A6 (Homo sapiens, UniProt P11509); test: Inhibition of CYP2A6 in human liver microsomes using coumarin as substrate by LC-MS/MS analysis; format: ADME
T3 sequence (P11509 whole entry): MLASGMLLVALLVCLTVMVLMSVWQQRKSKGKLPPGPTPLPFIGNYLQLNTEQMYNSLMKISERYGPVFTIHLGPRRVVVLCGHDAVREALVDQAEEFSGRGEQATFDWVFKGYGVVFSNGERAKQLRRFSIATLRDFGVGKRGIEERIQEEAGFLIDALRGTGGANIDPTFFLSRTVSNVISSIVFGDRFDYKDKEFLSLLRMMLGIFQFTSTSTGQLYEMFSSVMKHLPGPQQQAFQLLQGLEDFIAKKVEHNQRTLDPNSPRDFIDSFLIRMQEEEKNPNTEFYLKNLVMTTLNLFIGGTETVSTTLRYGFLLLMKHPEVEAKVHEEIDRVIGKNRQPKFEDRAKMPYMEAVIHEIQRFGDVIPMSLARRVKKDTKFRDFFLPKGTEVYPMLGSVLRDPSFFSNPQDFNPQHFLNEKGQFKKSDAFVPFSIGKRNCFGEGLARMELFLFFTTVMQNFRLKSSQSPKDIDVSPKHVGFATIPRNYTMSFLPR

[10] = Clearance in Wistar-Han rat blood at 0.3 to 0.5 mg/kg, iv measured upto 24 hrs by HPLC with LC-MS/MS; format: ADME, organism-based; conditions: dose 0.3-0.5 mg/kg
[11] = Volume of distribution at steady state in Wistar-Han rat blood at 0.3 to 0.5 mg/kg, iv measured upto 24 hrs by HPLC with LC-MS/MS; format: ADME, organism-based; conditions: dose 0.3-0.5 mg/kg, read-out: Vdss
Cytochrome P450 1A2 [12] = biological target: T2, Cytochrome P450 1A2; test: Inhibition of CYP1A2 in human liver microsomes using phenacetin as substrate by LC-MS/MS analysis; format: ADME; conditions: read-out: INH
MV4-11 [13] = test: Antitumor activity against human MV4-11 cells xenografted in rat assessed as inhibition of tumor growth at 12 mg/kg, po administered for 15 days measured after without treatment for additional 30 days; format: functional, organism-based; conditions: time 15.0 day
Summary of the method: as §1

Cytochrome P450 3A4 = Cytochrome P450 3A4 (Homo sapiens, UniProt P08684); test: Inhibition of CYP3A4 in human liver microsomes using midazolam/testosterone as substrate by LC-MS/MS analysis; format: ADME; conditions: read-out: INH
MOLM-13 = test: cells; format: functional, cell-based; conditions: Homo sapiens, MOLM-13, 96 h
[14] = Clearance in Wistar-Han rat Liver microsomes at 1 uM measured for 2 to 90 mins by LC-MS/MS; format: ADME, Microsome; conditions: time 2-90 min
Cytochrome P450 2D6 = Cytochrome P450 2D6 (Homo sapiens, UniProt P10635); test: Inhibition of CYP2D6 in human liver microsomes using dextromethorphan as substrate by LC-MS/MS analysis; format: ADME; conditions: read-out: INH
Cytochrome P450 2B6 = biological target: T4, Cytochrome P450 2B6 (Homo sapiens, UniProt P20813); test: Inhibition of CYP2B6 in human liver microsomes using bupropion as substrate by LC-MS/MS analysis; format: ADME
T4 sequence (P20813 whole entry): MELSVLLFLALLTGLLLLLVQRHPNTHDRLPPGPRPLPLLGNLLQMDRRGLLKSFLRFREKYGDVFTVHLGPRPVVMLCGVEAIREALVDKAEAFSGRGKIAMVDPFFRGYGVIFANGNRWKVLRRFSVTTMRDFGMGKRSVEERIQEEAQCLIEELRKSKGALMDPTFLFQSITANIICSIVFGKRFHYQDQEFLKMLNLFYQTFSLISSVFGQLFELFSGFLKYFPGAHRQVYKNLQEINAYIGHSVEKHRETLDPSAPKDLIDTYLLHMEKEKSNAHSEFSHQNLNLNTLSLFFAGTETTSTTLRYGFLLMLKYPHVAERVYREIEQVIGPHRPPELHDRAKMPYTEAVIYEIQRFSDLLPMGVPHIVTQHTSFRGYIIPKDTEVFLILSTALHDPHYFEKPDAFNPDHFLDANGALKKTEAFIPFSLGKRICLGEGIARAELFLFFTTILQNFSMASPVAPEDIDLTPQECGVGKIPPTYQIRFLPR

Cytochrome P450 2E1 = Cytochrome P450 2E1 (Homo sapiens, UniProt P05181); test: Inhibition of CYP2E1 in human liver microsomes using chlorzoxazone as substrate by LC-MS/MS analysis; format: ADME
Cytochrome P450 2C19 = Cytochrome P450 2C19 (Homo sapiens, UniProt P33261); test: Inhibition of CYP2C19 in human liver microsomes using (S)-mephenytoin as substrate by LC-MS/MS analysis; format: ADME; conditions: read-out: INH
Cytochrome P450 2C19, sequence (P33261 whole entry): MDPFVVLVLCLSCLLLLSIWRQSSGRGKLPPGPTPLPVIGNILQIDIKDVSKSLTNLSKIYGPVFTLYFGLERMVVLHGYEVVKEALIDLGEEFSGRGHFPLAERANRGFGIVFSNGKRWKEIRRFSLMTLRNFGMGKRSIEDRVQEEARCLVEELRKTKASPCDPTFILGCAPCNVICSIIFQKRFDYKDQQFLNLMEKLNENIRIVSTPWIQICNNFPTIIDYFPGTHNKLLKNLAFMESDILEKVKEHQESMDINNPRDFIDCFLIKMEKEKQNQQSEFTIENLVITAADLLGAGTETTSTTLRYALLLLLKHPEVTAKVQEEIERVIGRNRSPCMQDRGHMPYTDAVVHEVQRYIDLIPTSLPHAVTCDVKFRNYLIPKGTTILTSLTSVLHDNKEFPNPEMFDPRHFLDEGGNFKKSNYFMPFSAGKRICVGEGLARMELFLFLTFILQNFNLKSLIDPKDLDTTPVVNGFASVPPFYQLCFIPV

Cytochrome P450 2E1, sequence (P05181 whole entry): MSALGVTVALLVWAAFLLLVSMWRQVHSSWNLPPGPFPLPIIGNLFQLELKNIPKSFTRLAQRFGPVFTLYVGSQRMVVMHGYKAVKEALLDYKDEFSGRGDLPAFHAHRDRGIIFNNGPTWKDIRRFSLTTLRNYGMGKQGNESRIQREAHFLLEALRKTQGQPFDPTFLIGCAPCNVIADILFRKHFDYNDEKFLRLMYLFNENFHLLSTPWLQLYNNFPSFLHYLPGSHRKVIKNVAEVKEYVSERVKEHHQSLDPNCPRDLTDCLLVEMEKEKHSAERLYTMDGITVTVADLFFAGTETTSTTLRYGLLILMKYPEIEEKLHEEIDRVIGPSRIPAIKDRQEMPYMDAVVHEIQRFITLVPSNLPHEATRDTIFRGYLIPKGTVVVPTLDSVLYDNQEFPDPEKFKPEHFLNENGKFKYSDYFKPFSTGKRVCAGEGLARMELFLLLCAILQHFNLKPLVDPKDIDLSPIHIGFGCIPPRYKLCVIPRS
Cytochrome P450 3A4, sequence (P08684 whole entry): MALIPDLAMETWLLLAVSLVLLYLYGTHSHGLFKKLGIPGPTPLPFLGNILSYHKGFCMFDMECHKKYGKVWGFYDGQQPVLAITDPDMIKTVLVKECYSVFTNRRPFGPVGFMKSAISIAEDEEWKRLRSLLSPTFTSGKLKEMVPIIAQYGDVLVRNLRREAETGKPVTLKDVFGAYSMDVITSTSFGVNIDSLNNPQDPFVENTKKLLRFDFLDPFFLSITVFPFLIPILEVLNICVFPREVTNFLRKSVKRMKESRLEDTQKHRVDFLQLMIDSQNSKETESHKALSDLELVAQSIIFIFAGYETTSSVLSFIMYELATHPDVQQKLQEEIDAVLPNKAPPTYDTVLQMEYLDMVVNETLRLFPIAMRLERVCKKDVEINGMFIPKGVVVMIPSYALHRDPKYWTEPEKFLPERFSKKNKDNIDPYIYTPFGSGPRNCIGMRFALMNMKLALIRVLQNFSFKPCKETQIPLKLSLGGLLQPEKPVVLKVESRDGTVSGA
Cytochrome P450 2D6, sequence (P10635 whole entry): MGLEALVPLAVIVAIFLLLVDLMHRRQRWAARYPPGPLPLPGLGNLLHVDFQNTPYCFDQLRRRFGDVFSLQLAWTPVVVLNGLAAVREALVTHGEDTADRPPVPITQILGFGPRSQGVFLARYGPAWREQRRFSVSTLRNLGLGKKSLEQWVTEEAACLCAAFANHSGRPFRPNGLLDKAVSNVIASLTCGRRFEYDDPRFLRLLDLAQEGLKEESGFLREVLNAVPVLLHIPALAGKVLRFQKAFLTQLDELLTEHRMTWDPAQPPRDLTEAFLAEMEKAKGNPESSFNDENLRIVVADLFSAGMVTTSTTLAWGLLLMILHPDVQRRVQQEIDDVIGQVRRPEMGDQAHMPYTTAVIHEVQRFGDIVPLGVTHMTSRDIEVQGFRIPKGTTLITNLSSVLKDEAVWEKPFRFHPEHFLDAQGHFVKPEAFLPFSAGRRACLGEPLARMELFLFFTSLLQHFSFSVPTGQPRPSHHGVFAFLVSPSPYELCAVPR
Cytochrome P450 2C9, sequence (P11712 whole entry): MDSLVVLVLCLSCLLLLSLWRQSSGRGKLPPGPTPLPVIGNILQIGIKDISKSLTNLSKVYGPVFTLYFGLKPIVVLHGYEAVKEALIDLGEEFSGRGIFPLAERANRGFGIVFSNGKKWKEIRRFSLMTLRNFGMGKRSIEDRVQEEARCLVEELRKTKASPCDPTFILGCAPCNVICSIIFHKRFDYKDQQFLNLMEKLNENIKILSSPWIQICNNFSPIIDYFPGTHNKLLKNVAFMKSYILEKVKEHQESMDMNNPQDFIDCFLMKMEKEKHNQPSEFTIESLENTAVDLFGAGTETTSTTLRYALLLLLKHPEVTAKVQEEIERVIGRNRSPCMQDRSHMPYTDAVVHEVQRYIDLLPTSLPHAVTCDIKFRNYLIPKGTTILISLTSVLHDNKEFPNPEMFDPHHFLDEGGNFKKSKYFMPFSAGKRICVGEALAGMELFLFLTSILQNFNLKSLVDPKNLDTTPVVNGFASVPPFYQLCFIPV

SMILES: COc1cc(F)ccc1-c1nc(Nc2cc(F)cc(CS(=O)(CCCO)=NC#N)c2)ncc1F (stereo unspecified)
- IC50 (A2780): 262 nM
- solubility at 24 h [1]: 0.5 µg/mL (≈ 1.02 µM)
- CLhep predicted at 1 µM [2]: 58.3 mL/min/kg

SMILES: COc1cc(F)ccc1-c1nc(Nc2cncc(CS(C)(=N)=O)c2)ncc1F (stereo unspecified)
- IC50 (A2780): 46 nM
- efflux ratio at 2 h, 2 µM [3]: > 10
- Papp A→B at 2 h, 2 µM [4]: 2.3 ×10⁻⁶ cm/s
- solubility at 24 h [1]: 103 µg/mL (≈ 254 µM)
- CLhep predicted at 1 µM [2]: 18.3 mL/min/kg

SMILES: COc1cc(F)ccc1-c1nc(Nc2cc(F)cc(CS(C)(=N)=O)c2)ncc1F (stereo in doubt; 9)
- solubility at 24 h [1]: 24 µg/mL (≈ 56.8 µM)
- CLhep predicted at 1 µM [2]: 28.3 mL/min/kg

SMILES: COc1cc(CS(C)(=N)=O)cc(Nc2ncc(F)c(-c3ccc(F)cc3OC)n2)c1 (stereo unspecified)
- solubility at 24 h [1]: 5 µg/mL (≈ 11.5 µM)
- CLhep predicted at 1 µM [2]: 38.3 mL/min/kg

SMILES: COc1cc(F)ccc1-c1nc(Nc2cc(F)cc(CN)c2)ncc1F
- IC50 (A2780): 692 nM
- solubility at 24 h [1]: 17 µg/mL (≈ 47.2 µM)
- Stability [5]: Unstable
- CLhep predicted at 1 µM [2]: 50 mL/min/kg

SMILES: COc1cc(F)ccc1-c1ncnc(Nc2cccc(CS(C)(=N)=O)c2)n1 (stereo unspecified)
- Activity (MV4-11 [6]): Active
- IC50 (Cytochrome P450 2C8): > 20000 nM
- IC50 (A2780): 380 nM
- efflux ratio at 2 h, 2 µM [3]: 6.1
- blood plasma ratio [7]: 1.1
- solubility at 24 h [8]: 309 µg/mL (≈ 798 µM)
- IC50 (Cytochrome P450 2C9): > 20000 nM
- Activity (Cytochrome P450 1A2 [9]): Not Active
- Papp A→B at 2 h, 2 µM [4]: 3.5 ×10⁻⁶ cm/s
- solubility at 24 h [1]: 479 µg/mL (≈ 1240 µM)
- INH (Cytochrome P450 2A6): > 20 µM
- clearance [10]: 18.3 mL/min/kg
- Vd [11]: 1 L/kg
- IC50 (Cytochrome P450 1A2 [12]): > 20000 nM
- Activity (MV4-11 [13]): inactive
- IC50 (Cytochrome P450 3A4): > 20000 nM
- IC50 (MOLM-13): 310 nM
- CLhep predicted at 1 µM [2]: 2.83 mL/min/kg
- CLH [14]: 2.5 mL/min/kg
- IC50 (Cytochrome P450 2D6): > 20000 nM
- INH (Cytochrome P450 2B6): > 20 µM
- INH (Cytochrome P450 2E1): > 20 µM
- IC50 (Cytochrome P450 2C19): > 20000 nM

SMILES: COc1cc(F)ccc1-c1cc(Nc2cc(C[S@](C)(=N)=O)ccn2)ncc1F
- IC50 (A2780): 52 nM
- IC50 (MOLM-13): 42 nM

From ChEMBL document CHEMBL5036331 (J Med Chem, 2021)
